SENP6 block = blocks the human protease SENP6. Recombinant SENP6 catalytic domain, aminoluciferin luminescence. inhibition, % at 10 µM. 1.8% of 330,000 active;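 active = inhibition above about 50% at the single tested dose, limit read from the data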;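 also: plate controls were DMSO wells with enzyme for no effect and DMSO wells lacking enzyme for full effect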
Platelet DG rel = modulates dense granule release in human platelets. human platelet-rich plasma, SFLLRN dense granule ATP release, luminescence. inhibition, %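 (compounds screened at 7.5 µM in platelet-rich plasma)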. AID 1663. 0.22% of 300,000 active;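 active = mean replicate score, as percent of positive control, at or above 50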
SENP1 FRET inh = blocks the human SENP1 SUMO protease catalytic domain; AID 624204; recombinant SENP1 catalytic domain, CyPet-SUMO1-YPet FRET cleavage; 0.21% of 360,000 active; inhibition, % at 10 µM; Q9P0U3;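 active = inhibition at least 30% at 10 µM, raw YFP signal under a set limit, fluorescence ratio 0.5 to 1.5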;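 also: 0% = enzyme with DMSO and 100% = no enzyme wells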
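Test system: hSENP1 catalytic domain, recombinant; Amount: 20 pM final SENP1 enzyme; Medium: Tris pH 8 buffer plus EDTA, NaCl, BME, BSA, NP40, catalase; Schedule: 50 min enzyme reaction, room temperature, light-protected; Technique: FRET fluorescence in CFP and YFP emission channels; Controls: no-enzyme wells low, DMSO-plus-enzyme wells high control.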
SENP8 block-1 = SENP8 protease inhibition; Q96LD8; purified SENP8, Z-RLRGG-aminoluciferin cleavage, luminescence; inhibition, % at 10 µM; 1.2% of 330,000 active; AID 2540; in the data active = inhibition above about 50%
Target sequence (Q96LD8 whole entry, looked up): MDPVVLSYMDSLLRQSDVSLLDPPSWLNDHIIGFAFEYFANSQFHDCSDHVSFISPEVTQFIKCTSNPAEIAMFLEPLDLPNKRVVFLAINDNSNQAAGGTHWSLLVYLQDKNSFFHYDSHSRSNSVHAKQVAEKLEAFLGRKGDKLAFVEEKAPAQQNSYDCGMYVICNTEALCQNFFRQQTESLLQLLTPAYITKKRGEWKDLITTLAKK
SENP7 block = inhibitors of human SENP7 protease; recombinant SENP7, Z-RLRGG-aminoluciferin luminescence, 40 min; Q9BQF6; inhibition, % at 5 µM; 1.5% of 330,000 active;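 active = inhibition above about 50% at the single test dose, limit read from the data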;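 also: plate controls were DMSO with enzyme for no effect and no enzyme buffer wells for full effect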
SENP8 block-2 = blocks human SENP8 cleavage of Nedd8 substrate; recombinant SENP8, Nedd8 substrate fluorescence; inhibition, % at 20 µM; Q96LD8; 0.64% of 360,000 active; in the data active = inhibition mostly above about 40%, no sharp cut-off; inactive = mostly below about 27%
SENP8 confirm = human SENP8 inhibition, confirmed; shares compounds with SENP7 block; Recombinant SENP8, Z-RLRGG-aminoluciferin luminescence, 60 min; inhibition, % at 12.5 µM; 40% of 6,200 active; AID 488912;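 active = mean inhibition across replicates above about 50%, limit read from the data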
SENP6 conf = human SENP6 inhibition, confirmed | AID 488915 | inhibition, % at 12.5 µM | 58% of 6,200 active | shares compounds with SENP7 block | recombinant SENP6, Z-RLRGG-aminoluciferin luminescence
SENP7 confirm = human SENP7 inhibition, confirmed. shares compounds with SENP7 block. recombinant SENP7, Z-RLRGG-aminoluciferin luminescence, 40 min. inhibition, % at 12.5 µM. 69% of 6,200 active
Casp3 SENP sel = caspase-3 inhibition (SENP selectivity assay) | 60% of 6,200 active | shares compounds with SENP7 block | AID 488918 | inhibition, % at 12.5 µM | purified caspase-3, Z-DEVD-aminoluciferin luminescence, 60 min;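 active = mean inhibition above about 50%, limit read from the data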;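 also: plate controls were enzyme with DMSO for no effect and wells without caspase-3 for full effect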
Target sequence (P42574 28-227 limits assumed): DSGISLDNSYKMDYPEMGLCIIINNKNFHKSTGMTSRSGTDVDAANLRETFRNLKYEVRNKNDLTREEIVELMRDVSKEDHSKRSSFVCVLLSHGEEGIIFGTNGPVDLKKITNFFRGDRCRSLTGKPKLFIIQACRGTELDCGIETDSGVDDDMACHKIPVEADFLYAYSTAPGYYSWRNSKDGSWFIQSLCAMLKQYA
Luc interf = interferes with luciferase luminescence in SENP counter-screen; 39% of 6,200 active; inhibition, % at 12.5 µM; shares compounds with SENP7 block; Pre-incubated SENP8/Z-RLRGG-aminoluciferin, luciferase luminescence interference;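 active = mean inhibition above about 50% when retested at one dose, limit read from the data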;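 also: plate controls were DMSO wells with completed reaction for no effect and substrate without enzyme for full effect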
Numbers without * were called inactive; / = not tested or not shown. Hits are enriched below; roughly 2.6% of the tested compounds scored in any of these assays.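 The calls were made as follows, unless noted: active = mean inhibition above about 50% in the one-dose retest (limit read from the data); inactive = the rest.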

SMILES	SENP6 block	Platelet DG rel	SENP1 FRET inh	SENP8 block-1	SENP7 block	SENP8 block-2	SENP8 confirm	SENP6 conf	SENP7 confirm	Casp3 SENP sel	Luc interf
COc1ccc(N2C(=O)/C(=C/c3ccc([N+](=O)[O-])cc3)C=C2c2ccccc2)cc1	-9.3	-17.1	-0.9	0.8	60.5*	20.7	7.2	6.9	9.4	7.1	1.9
CC(=O)N1N=C(c2ccc(C)cc2)OC1c1ccc(C(C)C)cc1 (centres undefined)	65.7*	-5.5	0.9	-2.8	66.4*	4.6	7.2	11.3	31.7	26.7	21.2
c1ccc(OCc2nc3ccccc3[nH]2)cc1	60.5*	-0.4	-0.3	30.6	53.7*	8.9	50.0	50.9*	84.8*	81.7*	67.9*
Oc1ccc(Br)cc1-c1cc(-c2ccccc2)n[nH]1	-16.9	9.0	1.8	-20.7	1.2	21.4	/	/	/	/	/
CCOC(=O)c1c(S(=O)(=O)NCCc2cccs2)c(C)n(C)c1C	-10.3	7.9	0.5	-10.0	5.5	6.7	/	/	/	/	/
O=C(Cc1ccccc1)NNC(=O)Nc1ccc(Cl)c(Cl)c1	-9.2	-4.0	0.0	2.3	2.6	3.9	/	/	/	/	/
Cc1ccc(OCc2ccc(C(=O)O)o2)cc1C	88.2*	-4.0	0.0	84.5*	81.7*	26.0	3.5	92.9*	101.0*	40.8	92.8*
COc1ccccc1Nc1nnc(SCC(=O)NC2CCCC2)s1	-5.9	/	-0.7	-13.1	-4.8	4.8	/	/	/	/	/
Fc1ccc(-c2nc3n(n2)Cc2ccccc2-3)cc1	99.8*	/	0.6	95.0*	99.4*	19.1	92.8*	97.5*	102.4*	97.6*	64.2*
Cc1ccc(/C=C/c2nc3ccccc3c(=O)[nH]2)cc1	90.0*	45.0	-8.1	85.8*	98.1*	-151.6	48.2	54.6*	43.0	38.5	7.8
Cc1ccc(NC(=O)NN2CCOCC2)cc1	-13.0	5.1	1.1	-1.1	-1.7	10.8	/	/	/	/	/
Oc1ccc2ccccc2c1N=Nc1ccccc1F	16.2	-0.7	3.3	-6.4	6.8	2.5	/	/	/	/	/
Cc1ccccc1Nc1nnc(SCC2CCCCO2)s1 (centres undefined)	90.2*	-0.5	0.8	76.8*	87.1*	8.3	81.4*	81.5*	96.9*	88.1*	76.9*
O=C(Nc1ccccc1C(=O)O)c1ccc(NC(=O)C2CCCO2)cc1 (centres undefined)	47.1	-6.5	0.4	24.8	25.6	0.6	/	/	/	/	/
O=C(CCCN1C(=O)/C(=C/c2ccccc2)SC1=S)N1CCOCC1	42.6	-24.3	1.5	23.2	20.8	15.4	/	/	/	/	/
O=C1CC(N2CCN(c3ccc(Cl)c(Cl)c3)CC2)C(=O)N1 (centres undefined)	-9.6	1.2	0.4	-16.0	-5.0	12.9	/	/	/	/	/
COc1cccc(-c2nc(-c3ccccc3)no2)c1	95.5*	8.3	-0.6	88.5*	95.3*	21.9	86.7*	93.0*	98.5*	84.8*	82.7*
Cc1ccccc1Nc1nc2ccccc2s1	-0.1	-2.2	1.8	68.2*	72.0*	10.1	84.4*	83.7*	95.4*	68.9*	70.6*
CC(=O)Nc1ccc(NC2=CC(=O)c3ccccc3C2=O)cc1	13.0	3.4	1.5	-4.4	6.1	-5.5	/	/	/	/	/
Fc1ccccc1-c1nc(-c2cnccc2C(F)(F)F)no1	-9.7	7.5	0.5	-11.0	4.1	-1.0	/	/	/	/	/
O=C(CN1C(=O)c2ccccc2S1(=O)=O)c1ccc(Cl)cc1Cl	67.5*	-8.8	-1.4	72.3*	8.2	-2.5	73.3*	76.9*	83.5*	50.5*	9.1

Compound activity (PubChem)
